Experimental data from PMC3060938 (Clinical cancer research : an official journal of the …, 2011).
Several values for one entry are separate records, joined by “and”; a condition that tells them apart may be missing. Identical values can stand only once.

Tests used:
[1] = test system: NCI 60 human tumor cell line panel; conditions: read-out: Mean IC50, no reference given; cited from earlier work
HSP72 = HSP72 in PBMC and plasma by ELISA; assay type: in vivo, human
How it was run: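 Human patients with advanced solid tumours received a weekly 1-h IV infusion of the test compound, given at 0.1-1.0 mg/mL in 0.9% saline or 5% dextrose. Blood was drawn pre-dose and 24 h post-dose. PBMC were Ficoll-Hypaque separated and stored at −80 °C. HSP72 was measured in PBMC (fmole/μg protein) and plasma (fmole/ml). Each cohort's mean change was compared with the first cohort's by one-tailed t-test (p ≤ 0.05).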

HSP90 [2] = experiment: Western blotting of HSP72, CDK4 and ERBB2 in paired tumor biopsies; assay type: in vivo, human
How it was run: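 Tumour biopsies were taken before and 24 h after the first weekly 1-h IV dose, snap frozen and stored at −80 °C; five paired biopsies per cohort were planned. Lysates were western blotted for HSP72, CDK4 and ERBB2, with GAPDH loading control and HT29 positive control. Each band was scored 0-5 against pre-treatment; a one-point change counted. Signature: HSP72 induction plus CDK4 and/or ERBB2 depletion. Two blinded assessors verified results.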

advanced solid tumors = experiment: Tumor response; assay type: in vivo, human
[3] = Phase I dose escalation of weekly IV 17-DMAG: toxicity; assay type: in vivo, human
How it was run: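 Weekly 1-h IV infusion, continuous, in 4-week cycles, of drug diluted to 0.1-1.0 mg/mL in 0.9% saline or 5% dextrose. Accelerated titration escalation from 2.5 mg/m2, up to 106 mg/m2. AEs graded by NCI-CTCAE v3.0. DLT assessed over the first 28 days. Cohorts expanded to 6 after DLT. MAD defined as ≥2/6 with DLT; MTD as the prior level with ≤1/6.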

[4] = Plasma pharmacokinetics of 17-DMAG by HPLC-MS, non-compartmental analysis; assay type: in vivo, human
How it was run: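 Sampled in course 1: pre-dose, at 30 and 60 min into the 1-h infusion, then 5 min to 96 h after infusion end. Heparinised blood held on ice, spun 252g for 5 min at 4°C, plasma kept at −80°C. Drug measured by validated HPLC-MS. Non-compartmental analysis with constant infusion input. Dose proportionality of AUC and Cmax assessed by linear regression.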

HSP90 [5] = experiment: Western blotting of HSP72, CDK4 and LCK in patients' PBMC; assay type: in vivo, human
How it was run: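 Blood drawn pre-dose, at end of infusion and 1, 8, 24, 48 and 96 h post-dose, plus 24 h after the fifth weekly infusion. PBMC isolated by Ficoll-Hypaque and stored at −80°C. Lysates blotted for HSP72, CDK4 and LCK, with GAPDH as loading control. Each time-point visually compared with pre-treatment and scored 0-5 against a positive control.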

CO[C@H]1/C=C\C=C(/C)C(=O)NC2=CC(=O)C(NCCN(C)C)=C(C[C@@H](C)C[C@H](OC)[C@H](O)[C@@H](C)/C=C(\C)[C@@H]1OC(N)=O)C2=O [17-DMAG, 17-dimethylaminoethylamino-17-demethoxygeldanamycin]
IC50 [1]: 63 nM | Mean plasma HSP72 change between dose levels (HSP72; 24 hours after 17-DMAG, compared with first dose cohort): did not differ | Dose at which HSP72 induction was detected in PBMC (HSP72; ELISA (DELFIA), 24 hours after 17-DMAG): ≥ 20 mg/m^2 | Mean HSP72 plasma level post 17-DMAG (HSP72; all other patients (without DLT)): 86 ± 140 fmol/mL | Highest HSP72 plasma levels post 17-DMAG (HSP72; the 2 patients with DLT (106 mg/m^2), individual values): 1250 fmol/mL and 5610 fmol/mL | HSP90 inhibition in tumor (HSP90 [2]; 106 mg/m^2, single set of samples): confirmed | Patients with HSP90 inhibition detected in tumor (HSP90 [2]; 24 hrs after 80mg/m^2): 3/5 | Tumors with HSP72 induced (HSP90 [2]; 24 hrs after 80mg/m^2): 4/5 | Tumors with client protein depletion (CDK4 or ERBB2) (HSP90 [2]; 24 hrs after 80mg/m^2): 3/5 | Time on treatment before PD (advanced solid tumors; patient with CRPC and complete response, 5mg/m^2 escalated to 20mg/m^2): 124 weeks | Best tumor response (advanced solid tumors; patient with CRPC, 5mg/m^2 escalated to 20mg/m^2, confirmed by CT and PSA): complete response | Time on study with stable disease (advanced solid tumors; patient with CRPC, 20mg/m^2): 59 weeks | Time on study with stable disease (advanced solid tumors; patient with chondrosarcoma, 5mg/m^2 escalated to 20mg/m^2): 28 weeks | Time on study with stable disease (advanced solid tumors; patient with clear cell renal cancer, 80mg/m^2): 76 weeks | Time on treatment before PD (advanced solid tumors; patient with metastatic melanoma and partial response, 40mg/m^2): 159 weeks | Best tumor response (advanced solid tumors; patient with metastatic melanoma, 40mg/m^2): partial response | Patients with progressive disease (PD) (advanced solid tumors; twenty patients evaluable, all dose levels): Nine | Treatment related death ([3]; 106mg/m^2): one treatment related death | Patients with dose limiting toxicity (DLT) ([3]; 106 mg/m^2 weekly IV): 2/4 | ALP (hepatic), adverse events related to 17-DMAG ([3]; Grade 1): 2 | ALT (hepatic), adverse events related to 17-DMAG ([3]; Grade 1): 2 | AST (hepatic), adverse events related to 17-DMAG ([3]; Grade 1): 4 | Alopecia, adverse events related to 17-DMAG ([3]; Grade 1): 2 | Anorexia, adverse events related to 17-DMAG ([3]; Grade 1): 1 | Blurred vision, adverse events related to 17-DMAG ([3]; Grade 1): 2 | Dehydration, adverse events related to 17-DMAG ([3]; Grade 1): 1 | Depression, adverse events related to 17-DMAG ([3]; Grade 1): 1 | Diarrhea, adverse events related to 17-DMAG ([3]; Grade 1): 5 | Dizziness, adverse events related to 17-DMAG ([3]; Grade 1): 1 | Dry eye, adverse events related to 17-DMAG ([3]; Grade 1): 1 | Dry mouth, adverse events related to 17-DMAG ([3]; Grade 1): 3 | Eosinophilia, adverse events related to 17-DMAG ([3]; Grade 1): 1 | Fever, adverse events related to 17-DMAG ([3]; Grade 1): 2 | Hand foot syndrome, adverse events related to 17-DMAG ([3]; Grade 1): 1 | Heartburn, adverse events related to 17-DMAG ([3]; Grade 1): 1 | High protein, adverse events related to 17-DMAG ([3]; Grade 1): 1 | Hypergylcaemia, adverse events related to 17-DMAG ([3]; Grade 1): 2 | Hypertension, adverse events related to 17-DMAG ([3]; Grade 1): 3 | Hyperuricaemia, adverse events related to 17-DMAG ([3]; Grade 1): 1 | Hypocalcaemia, adverse events related to 17-DMAG ([3]; Grade 1): 1 | Hypokalaemia, adverse events related to 17-DMAG ([3]; Grade 1): 2 | Hyponatraemia, adverse events related to 17-DMAG ([3]; Grade 1): 3 | Limb edema, adverse events related to 17-DMAG ([3]; Grade 1): 2 | Low eosinophils, adverse events related to 17-DMAG ([3]; Grade 1): 1 | Low hematocrit, adverse events related to 17-DMAG ([3]; Grade 1): 1 | Low red cell count, adverse events related to 17-DMAG ([3]; Grade 1): 1 | Low urea, adverse events related to 17-DMAG ([3]; Grade 1): 1 | Lymphopenia, adverse events related to 17-DMAG ([3]; Grade 1): 2 | Muscle spasm, adverse events related to 17-DMAG ([3]; Grade 1): 1 | Nausea, adverse events related to 17-DMAG ([3]; Grade 1): 5 | Neuropathy, adverse events related to 17-DMAG ([3]; Grade 1): 1 | Nightmares, adverse events related to 17-DMAG ([3]; Grade 1): 1 | Ocular surface disease, adverse events related to 17-DMAG ([3]; Grade 1): 2 | Oliguria, adverse events related to 17-DMAG ([3]; Grade 1): 1 | Pain, Abdomen, adverse events related to 17-DMAG ([3]; Grade 1): 1 | Pain, Headache, adverse events related to 17-DMAG ([3]; Grade 1): 1 | Pain, Joint, adverse events related to 17-DMAG ([3]; Grade 1): 5 | Pain, Limb, adverse events related to 17-DMAG ([3]; Grade 1): 1 | Pain, Myalgia, adverse events related to 17-DMAG ([3]; Grade 1): 2 | Proteinuria, adverse events related to 17-DMAG ([3]; Grade 1): 3 | Raised CK, adverse events related to 17-DMAG ([3]; Grade 1): 1 | Raised amylase, adverse events related to 17-DMAG ([3]; Grade 1): 1 | Raised bilirubin (hepatic), adverse events related to 17-DMAG ([3]; Grade 1): 1 | Raised leucocytes, adverse events related to 17-DMAG ([3]; Grade 1): 1 | Raised neutrophils, adverse events related to 17-DMAG ([3]; Grade 1): 2 | Rash, adverse events related to 17-DMAG ([3]; Grade 1): 1 | Sinus tachycardia, adverse events related to 17-DMAG ([3]; Grade 1): 1 | Thrombocytopenia, adverse events related to 17-DMAG ([3]; Grade 1): 3 | Vivid dreams, adverse events related to 17-DMAG ([3]; Grade 1): 1 | Voice change, adverse events related to 17-DMAG ([3]; Grade 1): 1 | Vomiting, adverse events related to 17-DMAG ([3]; Grade 1): 2 | Weight loss, adverse events related to 17-DMAG ([3]; Grade 1): 1 | ALP (hepatic), adverse events related to 17-DMAG ([3]; Grade 2): 1 | ALT (hepatic), adverse events related to 17-DMAG ([3]; Grade 2): 1 | Anorexia, adverse events related to 17-DMAG ([3]; Grade 2): 1 | Blurred vision, adverse events related to 17-DMAG ([3]; Grade 2): 2 | Diarrhea, adverse events related to 17-DMAG ([3]; Grade 2): 1 | Dry eye, adverse events related to 17-DMAG ([3]; Grade 2): 2 | Eye (herpes simplex), adverse events related to 17-DMAG ([3]; Grade 2): 1 | Fatigue, adverse events related to 17-DMAG ([3]; Grade 2): 2 | Fever, adverse events related to 17-DMAG ([3]; Grade 2): 1 | Keratitis, adverse events related to 17-DMAG ([3]; Grade 2): 2 | Nausea, adverse events related to 17-DMAG ([3]; Grade 2): 1 | Pain, Joint, adverse events related to 17-DMAG ([3]; Grade 2): 2 | Vomiting, adverse events related to 17-DMAG ([3]; Grade 2): 4 | ALT (hepatic), adverse events related to 17-DMAG ([3]; Grade 3): 1 | AST (hepatic), adverse events related to 17-DMAG ([3]; Grade 3): 1 | Acidosis, adverse events related to 17-DMAG ([3]; Grade 3): 1 | Creatinine, adverse events related to 17-DMAG ([3]; Grade 3): 1 | Dehydration, adverse events related to 17-DMAG ([3]; Grade 3): 1 | Diarrhea, adverse events related to 17-DMAG ([3]; Grade 3): 1 | Fatigue, adverse events related to 17-DMAG ([3]; Grade 3): 1 | Hyponatraemia, adverse events related to 17-DMAG ([3]; Grade 3): 1 | Lymphopenia, adverse events related to 17-DMAG ([3]; Grade 3): 1 | Thrombocytopenia, adverse events related to 17-DMAG ([3]; Grade 3): 1 | γGT (hepatic), adverse events related to 17-DMAG ([3]; Grade 3): 1 | AST (hepatic), adverse events related to 17-DMAG ([3]; Grade 4): 1 | Hypotension, adverse events related to 17-DMAG ([3]; Grade 4): 1 | Renal failure, adverse events related to 17-DMAG ([3]; Grade 5): 1 | Tolerability ([3]; doses ≤ 80mg/m^2): well tolerated | Maximum tolerated dose (MTD) ([3]; weekly IV, patients with advanced solid tumors): 80 mg/m^2 | Recommended Phase II dose ([3]; weekly, IV): 80 mg/m^2 | Half life ([4]; dose 40.0 mg/m^2, 1 hr IV infusion, 3 patients): 21.5 ± 4.3 (19.7) hr | Half life ([4]; dose 80.0 mg/m^2, 1 hr IV infusion, 8 patients): 27.8 ± 7.1 (25.4) hr | Cmax ([4]; human, intravenous, 80 mg/m2): 2680 nM | Vd ([4]; human, intravenous, 80 mg/m2): 385 L | clearance ([4]; human, intravenous, 80 mg/m2): 315 mL/min | AUC ([4]; human, iv, 2.5 mg/m^2): 0.581 ± 0.236 µM·h | Cmax ([4]; human, iv, 2.5 mg/m^2): 64.1 ± 19.7 nM | clearance ([4]; human, iv, 2.5 mg/m^2): 218 mL/min | half-life ([4]; human, iv, 2.5 mg/m^2): 1510 ± 774 min | AUC ([4]; human, iv, 5 mg/m^2): 0.864 ± 0.651 µM·h | Cmax ([4]; human, iv, 5 mg/m^2): 85.4 ± 55.2 nM | clearance ([4]; human, iv, 5 mg/m^2): 858 mL/min | half-life ([4]; human, iv, 5 mg/m^2): 1100 ± 450 min | AUC ([4]; human, iv, 20 mg/m^2): 3.73 ± 2.04 µM·h | Cmax ([4]; human, iv, 20 mg/m^2): 480 ± 176 nM | clearance ([4]; human, iv, 20 mg/m^2): 345 mL/min | half-life ([4]; human, iv, 20 mg/m^2): 1720 ± 852 min | AUC ([4]; human, iv, 40 mg/m^2): 6.51 ± 3.22 µM·h | Cmax ([4]; human, iv, 40 mg/m^2): 957 ± 248 nM | clearance ([4]; human, iv, 40 mg/m^2): 322 mL/min | AUC ([4]; human, iv, 80 mg/m^2): 12.7 ± 2.87 µM·h | Cmax ([4]; human, iv, 80 mg/m^2): 2680 ± 1320 nM | clearance ([4]; human, iv, 80 mg/m^2): 315 mL/min | AUC ([4]; human, iv, 106 mg/m^2): 32.3 ± 16.3 µM·h | Cmax ([4]; human, iv, 106 mg/m^2): 3750 ± 1370 nM | clearance ([4]; human, iv, 106 mg/m^2): 213 mL/min | half-life ([4]; human, iv, 106 mg/m^2): 1480 ± 108 min | Dose at which transient HSP72 induction (< 24 hours) was detected in PBMCs (HSP90 [5]): ≥ 5 mg/m^2 | Dose at which CDK4 depletion was demonstrated in PBMC (HSP90 [5]; some patients): ≥ 80 mg/m^2
